# Laboratory results published in PubChem BioAssay.
# Calls of active or inactive are those of the source.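 The calls were made as follows, unless noted: active = viability loss from added drug above about 55%, and viability with drug at most 40%, in both replicates (limit read from the data, passing the limit was not always enough); inconclusive = both conditions met in only one replicate; inactive = neither replicate meets both conditions.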 Peptide text beside a SMILES is read from it. * marks the point of attachment. Boc = CC(C)(C)OC(=O)*
# Experiments:
# [1] = Her2 expression decrease, cell viability multiplex – SKBR3 breast tumor cells, AlphaScreen, ATP viability, primary screen (AID 461;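 active = Her2 level under about 52% in both replicate screens, with viability over 70% of control, limit read from the data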;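 as to Her2 level: lower value means less Her2 protein in the cells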;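 as to viability: percent of carrier control wells set as 100% viability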); conditions: SKBR3 Her2 protein level, 18-24 h, measured here: SKBR3 viability, ATP luminescence, at 10 µM
# [2] = biological target: Receptor tyrosine-protein kinase erbB-2 (Homo sapiens) (UniProt P04626); assay: as above; conditions: 18-24 h, at 10 µM, stronger effect = lower value
# Chain of Receptor tyrosine-protein kinase erbB-2 (Homo sapiens) (P04626 whole entry, looked up): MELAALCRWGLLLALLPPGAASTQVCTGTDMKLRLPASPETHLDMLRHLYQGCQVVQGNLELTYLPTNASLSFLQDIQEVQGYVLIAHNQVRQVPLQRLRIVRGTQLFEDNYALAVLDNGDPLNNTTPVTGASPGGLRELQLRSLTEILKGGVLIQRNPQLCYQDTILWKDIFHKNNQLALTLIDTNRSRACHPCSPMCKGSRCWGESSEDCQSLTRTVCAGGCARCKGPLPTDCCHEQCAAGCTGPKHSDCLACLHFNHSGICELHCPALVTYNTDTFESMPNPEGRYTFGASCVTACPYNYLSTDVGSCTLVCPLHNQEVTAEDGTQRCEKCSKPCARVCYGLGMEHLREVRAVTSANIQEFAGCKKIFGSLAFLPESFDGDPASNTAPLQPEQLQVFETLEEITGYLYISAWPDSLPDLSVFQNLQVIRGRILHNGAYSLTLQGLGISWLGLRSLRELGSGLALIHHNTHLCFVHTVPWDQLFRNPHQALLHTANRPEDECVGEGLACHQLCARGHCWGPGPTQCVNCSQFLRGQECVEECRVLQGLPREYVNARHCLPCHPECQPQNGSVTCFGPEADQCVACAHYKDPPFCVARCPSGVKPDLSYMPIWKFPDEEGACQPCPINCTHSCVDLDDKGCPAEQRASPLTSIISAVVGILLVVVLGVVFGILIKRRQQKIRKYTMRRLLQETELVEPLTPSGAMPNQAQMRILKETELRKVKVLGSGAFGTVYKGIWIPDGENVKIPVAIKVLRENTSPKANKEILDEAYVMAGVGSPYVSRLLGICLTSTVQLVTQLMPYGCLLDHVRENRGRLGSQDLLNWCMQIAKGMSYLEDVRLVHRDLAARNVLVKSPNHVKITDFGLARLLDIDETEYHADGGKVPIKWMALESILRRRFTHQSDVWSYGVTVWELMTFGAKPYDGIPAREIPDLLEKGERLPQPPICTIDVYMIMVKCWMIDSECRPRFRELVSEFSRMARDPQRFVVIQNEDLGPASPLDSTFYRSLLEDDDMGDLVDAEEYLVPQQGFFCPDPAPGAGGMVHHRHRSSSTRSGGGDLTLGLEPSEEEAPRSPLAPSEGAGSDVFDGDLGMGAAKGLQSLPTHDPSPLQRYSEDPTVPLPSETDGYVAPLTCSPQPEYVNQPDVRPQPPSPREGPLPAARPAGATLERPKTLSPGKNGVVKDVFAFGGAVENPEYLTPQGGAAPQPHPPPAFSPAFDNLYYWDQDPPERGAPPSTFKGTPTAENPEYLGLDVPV
# [3] = reduced viability of SK-BR-3 breast cancer cells – cell-based, 24 h, human, pilot screen (AID 572;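 active = viability at or below 10% of carrier control in both of two separate runs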;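 also: compound exposure lasted between 18 and 24 h rather than exactly 24 h; 100% = carrier-treated control wells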); conditions: SK-BR-3 viability, CellTiter-Glo luminescence, at 10 µM, stronger effect = lower value
# [4] = HUVEC growth inhibition – cell-based, human, primary screen (AID 575;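 active = viability at or below 30% in both replicate assays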;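 also: 100% = median of untreated cell wells with 0.1% DMSO on each plate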); conditions: HUVEC proliferation, CellTiter-Glo luminescence, 72 h; at 10 µM; stronger effect = lower value
# How it was run: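 System: primary human umbilical vein endothelial cells; Quantity: 1250 endothelial cells in each well; Buffer or medium: supplemented EBM, 2% fetal bovine serum; Doses: one dose, 10 µM final, 0.1% DMSO; Incubation: 72 h compound incubation; Technique: ATP-based CellTiter-Glo luminescent read; Evaluation: percent of median DMSO-control luminescence; Controls: vehicle and MePR control wells.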
# [5] = H69AR cell proliferation blockers – human, duplicate replicates, primary screen (AID 580;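 active = viability at or under a set limit in both replicates, limit being median viability minus 3 SD, cut at about 48% in these data, passing the limit was not always enough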;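 also: 100% = mean luminescence of untreated wells and 0% = no signal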); conditions: H69AR lung tumor cells viability, ATP luminescence, 72 h; at 10 µM; stronger effect = lower value
# [6] = MRP1 drug-resistance reversers in H69AR cells – cell-based, doxorubicin co-treatment, pilot screen (AID 601); conditions: CellTiter-Glo, 72 h, at 10 µM; for differential viability (reversal): stronger effect = higher value
# [7] = yeast transport mutant growth inhibition pilot in 384-well plates, post-Golgi transport modulator project (AID 636; in the data active = inhibition above about 31%); conditions: absorbance 615 nm, about 18 h, stronger effect = higher value
# [8] = growth suppression of yeast trafficking mutant, preliminary HTS, modulators of trafficking downstream of Golgi apparatus project, 1536-format plate, OD 615 nm (AID 637; in the data active = inhibition above about 30%); conditions: yeast transport mutant growth, absorbance 615 nm, 18 h; stronger effect = higher value
# [9] = H69AR cells + 2 uM doxorubicin, measured here: viability with 2 uM doxorubicin, stronger effect = lower value
# [10] = H69AR cells, compound alone cytotoxicity
Compound,viability [1] [%],Her2 level [2],viability [3],viability [4],viability [5],differential viability (reversal) ([6]; H69AR cells + 2 uM doxorubicin),"viability [6, 9] [%]","viability [6, 10] [%]",inhibition [7],inhibition [8]
CN(C)c1ccc(-c2nn3c(-c4ccc(Cl)cc4Cl)nnc3s2)cc1,100,71% (inactive),100% (inactive),46.7% (inactive),15.1% (active),-42.6% (inactive),57.7,15.1,-6.08% (inactive),5.08% (inactive)
O=C(COC(=O)c1ccc(Br)o1)Nc1ccc(S(=O)(=O)N2CCCC2)cc1,80,74.5% (inactive),80% (inactive),102% (inactive),95.6% (inactive),13.3% (inactive),82.3,95.6,-6.35% (inactive),-1% (inactive)
O=C(CSc1nccn1-c1cccc(Cl)c1)NC1CCCC1,95.5,86% (inactive),95.5% (inactive),95.5% (inactive),111% (inactive),10.3% (inactive),101,111,0.91% (inactive),14.1% (inactive)
COc1ccc(CCn2c(C)cc(C(=O)CSc3nnnn3C)c2C)cc1,99.5,144% (inactive),99.5% (inactive),81.7% (inactive),101% (inactive),-3.11% (inactive),104,101,-0.13% (inactive),-1.83% (inactive)
CC(NO)C(C)(C)NO (stereo not given),92,101% (inactive),92% (inactive),92.3% (inactive),100% (inactive),11.2% (inactive),89.2,100,-2.67% (inactive),12.1% (inactive)
COc1ccc(-n2nnc3c(=O)n(C/C=C/c4ccccc4)cnc32)cc1,116,100% (inactive),116% (inactive),105% (inactive),86.1% (inactive),8.94% (inactive),77.1,86.1,-6.62% (inactive),1.33% (inactive)
CC(C)CNC(=O)C1CC(=O)OC12CCCCC2 (stereo not given),100,95% (inactive),100% (inactive),112% (inactive),113% (inactive),22.3% (inactive),90.5,113,-8.11% (inactive),4.92% (inactive)
O=C(Nc1ccccc1C(F)(F)F)c1cc(S(=O)(=O)N2CCOCC2)ccc1F,96.5,91.5% (inactive),96.5% (inactive),102% (inactive),90.4% (inactive),8.93% (inactive),81.5,90.4,-6.49% (inactive),1.43% (inactive)
O=C1CC(c2cccs2)CC2=C1C(c1ccccc1)n1ncnc1N2 (stereo not given),105,104% (inactive),105% (inactive),100% (inactive),93.8% (inactive),-5.41% (inactive),99.2,93.8,-4.53% (inactive),-2.3% (inactive)
CC(C)[C@H](NC(=O)OC(C)(C)C)c1nnc(SCC(=O)Nc2ccc(Br)cc2)o1,96.5,108% (inactive),96.5% (inactive),87.5% (inactive),93.9% (inactive),5.79% (inactive),88.1,93.9,-1.17% (inactive),-14% (inactive)
OC(CNCC1COc2ccccc2O1)COCc1cccs1 (stereo not given),98,89.5% (inactive),98% (inactive),87.5% (inactive),83.1% (inactive),0.95% (inactive),82.1,83.1,-2.08% (inactive),-7.94% (inactive)
CCOC(=O)C1=C(CC)Nc2ccccc2N=C1NC(=O)Cn1cnc2ccccc2c1=O,96,80.5% (inactive),96% (inactive),97.1% (inactive),103% (inactive),20.2% (inactive),82.3,103,-5.07% (inactive),2.9% (inactive)
COc1ccc(NC(=O)CS(=O)CC(=O)Nc2cc(Cl)ccc2OC)cc1 (stereo not given),91.5,106% (inactive),91.5% (inactive),80.8% (inactive),90.9% (inactive),-1.21% (inactive),92.1,90.9,-4.36% (inactive),-3.67% (inactive)
CCn1c(SCC(=O)c2ccc(F)cc2)nnc1-c1ccoc1C,104,97.5% (inactive),104% (inactive),104% (inactive),106% (inactive),19.3% (inactive),86.9,106,-6.1% (inactive),-0.95% (inactive)
CCOC(=O)C1=C(C)NC(C)=C(C(=O)OCC)C1C(=O)OC1CCOC1=O (stereo not given),104,85% (inactive),104% (inactive),87.5% (inactive),93.8% (inactive),2.32% (inactive),91.4,93.8,-5.27% (inactive),0.95% (inactive)
Cc1cccc(-c2cc3nc4c(c(N5CCOCC5)n3n2)CCCC4)c1,93,70% (inactive),93% (inactive),71.7% (inactive),76% (inactive),-2.37% (inactive),78.4,76,-6.76% (inactive),2.95% (inactive)

Compound,viability [1] [%],Her2 level [2],viability [3],viability [4],viability [5],differential viability (reversal) ([6]; H69AR cells + 2 uM doxorubicin),"viability [6, 9] [%]","viability [6, 10] [%]",inhibition [7],inhibition [8]
Cc1ccc(CS(=O)(=O)CCC(=O)NCC2CCCO2)cc1 (stereo not given),96.5,106% (inactive),96.5% (inactive),116% (inactive),93.3% (inactive),2.6% (inactive),90.7,93.3,-7.03% (inactive),7.5% (inactive)
Cn1c(=O)c2c(nc(CN3CCCCC3)n2CCc2ccccc2)n(C)c1=O,87,107% (inactive),87% (inactive),111% (inactive),91.9% (inactive),-1.94% (inactive),93.9,91.9,2.27% (inactive),13.8% (inactive)
COc1ccc(N2CCC(CNS(=O)(=O)c3cccc(C(F)(F)F)c3)C2)cc1 (stereo not given),98,95% (inactive),98% (inactive),84.5% (inactive),86.7% (inactive),-2.23% (inactive),88.9,86.7,-2.63% (inactive),16.6% (inactive)
CCOC(=O)c1c(C)[nH]c(C=Nc2ccccc2)c1O,94,91.5% (inactive),94% (inactive),106% (inactive),101% (inactive),10.2% (inactive),90.8,101,-4.13% (inactive),11.4% (inactive)
COC(=O)c1cnn2c(C(F)(F)F)cc(-c3ccco3)nc12,99,80% (inactive),99% (inactive),79.9% (inactive),64.8% (inactive),-11.7% (inactive),76.5,64.8,-4.61% (inactive),0.82% (inactive)
Cc1ccc2cc(C(c3nnnn3CC3CCCO3)N3CCCC4(CCCCC4)C3)c(=O)[nH]c2c1 (stereo not given),107,92.5% (inactive),107% (inactive),97.9% (inactive),85.1% (inactive),-8.48% (inactive),93.6,85.1,-7.27% (inactive),0% (inactive)
COc1ccc(Oc2nc(Oc3ccc(OC)cc3)nc(Oc3ccc(OC)cc3)n2)cc1,104,102% (inactive),104% (inactive),95.6% (inactive),94.6% (inactive),6.92% (inactive),87.7,94.6,-0.93% (inactive),-5.81% (inactive)
O=S(=O)(Nc1ccccn1)c1ccc(Oc2ccccc2)cc1,88,87.5% (inactive),88% (inactive),87.8% (inactive),98.8% (inactive),10.5% (inactive),88.3,98.8,-2.57% (inactive),-1.11% (inactive)
Cc1sc2c(c1C)CN(C1CC(C)(C)NC(C)(C)C1)CN2C(=O)c1ccco1,86.5,80.5% (inactive),86.5% (inactive),75.7% (inactive),83.7% (inactive),0.235% (inactive),83.4,83.7,-7.33% (inactive),1.8% (inactive)
Cn1c(SCc2cccc3ccccc23)nnc1-c1ccco1,76,98.5% (inactive),76% (inactive),126% (inactive),92.4% (inactive),7.87% (inactive),84.5,92.4,-0.93% (inactive),-6.94% (inactive)
CC(C)(C)OC(=O)N1CCCC1C(=O)NC(Cc1ccccc1)C(=O)O (stereo not drawn) (Boc-Pro-Phe-OH; configuration not given here),116,102% (inactive),116% (inactive),96.1% (inactive),104% (inactive),8.93% (inactive),95.2,104,-4.59% (inactive),0.48% (inactive)
CCN(Cc1nc2cc(OC)c(OC)cc2c(=O)[nH]1)C(=O)c1ccc(S(=O)(=O)N(C)C)cc1,113,106% (inactive),113% (inactive),88.2% (inactive),109% (inactive),10.3% (inactive),98.5,109,-3.07% (inactive),3.44% (inactive)
COc1cccc(-n2nnnc2SCC(=O)NCc2ccco2)c1,117,92.5% (inactive),117% (inactive),90.5% (inactive),83.2% (inactive),5.98% (inactive),77.2,83.2,-4.8% (inactive),4.52% (inactive)
O=C(CSc1ncnc2c1oc1ccccc12)Nc1ccccc1C(F)(F)F,118,126% (inactive),118% (inactive),86.8% (inactive),95.8% (inactive),8.15% (inactive),87.6,95.8,-5.6% (inactive),-2% (inactive)
COCCNC(=O)C(c1ccc(O)cc1)N(Cc1ccco1)C(=O)CCC(=O)Nc1nccs1 (stereo not given),81.5,104% (inactive),81.5% (inactive),104% (inactive),99.5% (inactive),11.1% (inactive),88.3,99.5,-0.81% (inactive),-6.23% (inactive)
O=C(Cn1ccc2ccccc2c1=O)NCCC(=O)N1CCN(C(=O)c2ccco2)CC1,89.5,109% (inactive),89.5% (inactive),102% (inactive),98.1% (inactive),6.74% (inactive),91.4,98.1,-1.6% (inactive),-2.3% (inactive)
